Tests used:
[1] = L-cystine crystallization inhibition assay; details: from EC50 values
Procedure, shortened: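 Supersaturated L-cystine (2.9 mM in Millipore water) was incubated with varying test compound concentrations for 72 h at room temperature, then centrifuged. L-cystine remaining in the supernatant was measured. EC50 came from dose–response curves, and relative potency was expressed as a ratio of EC50 values against reference inhibitors.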

[2] = system: L-cystine stone formation in Slc3a1-knockout mouse model of cystinuria; experiment: In vivo efficacy in Slc3a1-knockout mouse model of cystinuria; set-up: species or system Slc3a1-knockout male mice; details: 150 μmol/kg by gavage daily for 8 weeks
[3] = Oral bioavailability and pharmacokinetics in Slc3a1-knockout mice; assay type: in vivo; details: male, mouse, plasma, 150 umol/kg
Procedure, shortened: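 Male Slc3a1-knockout mice (4 per route) received a single oral gavage of 150 μmol/kg in normal saline (100 μL) or a tail-vein iv dose of 30 μmol/kg. About 60 μL saphenous blood was drawn pre-dose and at 5, 15, 30 min and 1, 4, 8, 24 h. Plasma was stored at −80 °C. Parent and mixed-disulfide metabolite were quantified by LC-MS/MS against synthetic metabolite standard. F was derived from oral versus iv exposure.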

CL/F [3]: 8 L/h/kg
Vd/F [3]: 7 L/kg
SMILES: N[C@@H](CSSC[C@H](N)C(=O)N1CCC2(CCCN2)CC1)C(=O)N1CCC2(CCCN2)CC1 [compound 3, 8-L-cystinyl bis(1,8-diazaspiro[4.5]decane)]
Fold more potent than CDME in inhibiting L-cystine crystallization [1]: about 120 ×
Fold more potent than LH708 in inhibiting L-cystine crystallization [1]: about 2 ×
Fold more potent than CDME in inhibiting L-cystine crystallization ([1]; listed as LH1753): 120 ×
Fold more potent than LH708 in inhibiting L-cystine crystallization ([1]; listed as LH1753): 2 ×
Effect on growth [2]: no adverse effect on growth
Mice with stones in treated group ([2]; water group 28 of 51): 1 out of 25

Reference: publication PMC11247636 (ACS Medicinal Chemistry Letters, 2024)
